Bioassay records (PubChem)
Shown are actives, neighbours in structure and some others; about 4.9% of the full set was active somewhere.
FLuc act counter: affects firefly luciferase, flagging false hits in luciferase stimulation screens | ATPlite luciferase biochemical, luminescence, 10 min; 0 = ATP-free wells, 1 = DMSO control | 200,000 tested, under 10 active | P08659 | activation factor at 10 µM;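 active means luciferase activation factor, scaled between plate controls, of at least 2 with compound at 10 µM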
Target sequence (P08659 whole entry, looked up): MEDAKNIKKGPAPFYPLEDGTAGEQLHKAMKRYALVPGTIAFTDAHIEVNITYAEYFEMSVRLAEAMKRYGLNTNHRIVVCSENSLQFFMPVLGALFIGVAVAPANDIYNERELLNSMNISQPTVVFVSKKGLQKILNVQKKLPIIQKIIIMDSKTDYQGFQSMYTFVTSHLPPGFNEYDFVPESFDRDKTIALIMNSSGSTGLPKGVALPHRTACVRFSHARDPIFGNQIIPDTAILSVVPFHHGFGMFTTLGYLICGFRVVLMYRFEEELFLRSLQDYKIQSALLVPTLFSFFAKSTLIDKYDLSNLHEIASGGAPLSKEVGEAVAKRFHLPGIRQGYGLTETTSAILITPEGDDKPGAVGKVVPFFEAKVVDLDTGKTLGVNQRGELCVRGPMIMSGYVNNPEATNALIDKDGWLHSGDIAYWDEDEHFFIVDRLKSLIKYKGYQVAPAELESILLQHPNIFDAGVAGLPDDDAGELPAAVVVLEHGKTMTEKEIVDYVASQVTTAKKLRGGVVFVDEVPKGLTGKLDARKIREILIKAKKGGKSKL
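Material: luciferase plus luciferin reagent, cell-free. Medium: PBS buffer for ATP. Also added: ATP substrate, dispensed from a 10.24 µM working solution in PBS. Doses: test compounds dosed from 2 mM stocks in 100% DMSO. Incubation: 10 min post-reagent at room temperature. Technique: light output (luminescence). Read-out basis: luminescence gain marking luciferase activators.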
FLuc inhib CS: inhibits firefly luciferase, flagging false hits in luciferase inhibition screens; P08659; ATPLite firefly luciferase biochemical luminescence, 10 min; inhibition, % at 10 µM; 1.5% of 200,000 active;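 active means inhibition above about 50% when tested at 10 µM, limit read from the data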
STAT1 act: activators of IFN-gamma induced STAT1 signaling; NIH 3T3 STAT1-luciferase reporter, luminescence; 100% = IFN-gamma alone, no compound; activation (% of control), % at 5.5 µM; 2.6% of 200,000 active; AID 932;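 active means activation above the screen-wide mean activation plus 3 SD, cut at about 130% in these data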;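 further: raw ratio to IFN-gamma control signal so 100% means no change and 0% no light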
STAT1 blocker: STAT1 signaling inhibition | inhibition, % at 5.5 µM | AID 920 | NIH 3T3 STAT1-luciferase reporter, IFN-gamma, luminescence | 0.35% of 200,000 active;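 active means inhibition above a set limit, the mean inhibition across all tested compounds plus 3 SD, cut at about 34% in these data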;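 further: 0% = IFN-gamma with DMSO and 100% = IFN-gamma with 300 µM nifuroxazide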
STAT3 activator: STAT3 signaling activation. U3A cells, IL-6 STAT3-luciferase reporter, luminescence; 100% = signal with IL-6 EC80 alone. activation (% of control), % at 5.6 µM. 0.91% of 190,000 active;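 active means activation above the screen-wide mean of compound activation plus 3 SD, cut at about 130% in these data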;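 further: 0% = background luminescence of wells with medium and substrate only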
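System – human U3A cells carrying STAT3-luciferase construct · Probe or stimulus – Interleukin-6, 33 ng/mL · Schedule – compound 1 h, then IL-6 6 h at 37 °C · Signal – luminescence from STAT3-driven luciferase reporter · Evaluation – percent of IL-6-only median luminescence · Benchmarks – IL-6-only high control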
STAT3 inh: STAT3 signaling inhibition | U3A cells, IL-6 STAT3-luciferase reporter, luminescence; host cell line lacks STAT1 | inhibition, % at 5.5 µM | 0.89% of 190,000 active;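 active means inhibition above the mean inhibition across all screened compounds plus 3 SD, cut at about 44% in these data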;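 further: 0% = DMSO only wells and 100% = 100 µM nifuroxazide control wells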
* hit, by the source's call; . = not tested or not shown.

SMILES | FLuc act counter | FLuc inhib CS | STAT1 act | STAT1 blocker | STAT3 activator | STAT3 inh
NCC12CC3CC(C1)CC(c1ccc(Cl)cc1)(C3)C2 | 1.1 | -7 | 112 | -13 | 105 | 4
O=S(=O)(Cc1ccccc1Cl)NCc1ccccc1 | 1 | 0 | 104 | -6 | 97 | 14
Cc1cc(C)n2c(SCC(=O)N(CC(C)C)c3c(N)n(CC(C)C)c(=O)[nH]c3=O)nnc2n1 | 1.1 | -10 | 99 | 1 | 95 | 11
CCCCn1c(=NC(=O)c2ccco2)c(C(=O)OCC)cc2c(=O)n3ccccc3nc21 | 1.1 | -6 | 101 | -1 | 94 | 9
Cc1ccc2cc(C#N)c(SCC(=O)NCC3CCCO3)nc2c1 (stereo not drawn) | 1.1 | -5 | 91 | 10 | 94 | 13
CC(=O)N(C)c1ccc(N=Nc2c(C)[nH]n(C(N)=S)c2=O)cc1 | 0.5 | 49 | 148* | -53 | 90 | 22
O=C(Nc1nnc(-c2ccco2)s1)C1CCCCC1 | 1 | 4 | 144* | -48 | 95 | 8
O=C(Nc1ccccc1)c1ccc(CSc2ccccn2)cc1 | 0.7 | 34 | 133* | -36 | 79 | 28
COCCn1c(N)c(N(Cc2ccccc2)C(=O)c2cc3ccccc3o2)c(=O)[nH]c1=O | 1.1 | -5 | 98 | 1 | 106 | -5
NS(=O)(=O)c1ccc(CNC(=O)c2ccc(Br)o2)cc1 | 1.1 | -7 | 115 | -16 | 128 | -33
CCOC(=O)CCc1c(C)c2ccc(OCC(=O)OC(C)C)cc2oc1=O | 1.1 | -5 | 98 | 2 | 101 | 1
Cc1ccccc1NC(=O)c1onc2c1CCCC2 | 0.4 | 63* | 142* | -47 | 104 | 0
C/C(=C\C(=O)c1ccc(C)o1)Nc1ccc2c(c1)OCO2 | 0.5 | 52* | 106 | -6 | 107 | -4
Cc1cccc(OCc2nnc(SCC(=O)N3CC(=O)Nc4ccccc43)o2)c1 | 1 | 0 | 93 | 6 | 98 | 7
Cc1ccc(Nc2nc(-c3ccccc3)c(CC(=O)O)s2)cc1 | 0.9 | 6 | 131* | -31 | 99 | 6
O=C(Nc1ccc2c(c1)OCO2)Nc1ccc(Br)cn1 | 0.9 | 11 | 149* | -53 | 108 | -7
COc1cc(/C=C/CN2CCN(CCC(C)C)C(CCO)C2)ccc1O (stereo not drawn) | 1 | -3 | 103 | -4 | 101 | 4
Cc1noc(NS(=O)(=O)c2ccc(NC(=O)C34CC5CC(C3)CC(n3cnc(Br)n3)(C5)C4)cc2)c1C | 1 | -1 | 99 | 2 | 102 | -2
CCC(C)(C)NC(=O)C(c1cccnc1)N(C(=O)c1csnn1)c1ccccc1 (stereo not drawn) | 1 | 4 | 98 | 2 | 100 | 5
CCOC(=O)c1c(NC(=O)C(C)N2CCN(C(=O)c3ccco3)CC2)sc2c1CCCC2 (stereo not drawn) | 1 | -4 | 103 | -3 | 98 | -1
COc1cc(/C=C2\SC(c3ccc(C)cc3)=NC2=O)cc(OC)c1O | 0.6 | 36 | 98 | -1 | 110 | -1
CCOC(=O)c1sc(NC(=O)c2ccc(C)o2)nc1C | 0.3 | 69* | 123 | -25 | 107 | -1
CCCCc1ccc(N=N/C(C(=O)Nc2cc(OC)c(NC(C)=O)cc2OC)=C(/C)O)cc1 | 1 | -4 | 100 | 0 | 102 | -3
COc1ccc(Nc2nc(N)nc(CSC(=S)N3CCCCC3)n2)cc1 | 1 | 3 | 129* | -28 | 116 | -14
Cc1ccc(C(=O)OCC(=O)N2CCc3ccccc32)cc1 | 0.7 | 31 | 129* | -32 | 91 | 14
SMILES | FLuc act counter | FLuc inhib CS | STAT1 act | STAT1 blocker | STAT3 activator | STAT3 inh
COc1ccc2nc(Nc3ccccc3OC)sc2c1 | 0.1 | 87* | 108 | -8 | 82 | 26
COc1ccc2nc(NNC(=O)c3cc(=O)c4ccccc4o3)sc2c1 | 0.3 | 69* | 112 | -15 | . | .
COc1cccc(-c2cc(=O)c3cc(NC(=O)c4ccccc4)ccc3[nH]2)c1 | 1.1 | -7 | 101 | -1 | 110 | -15
COc1cccc(-c2nc3ccccc3c(=O)o2)c1 | 0.5 | 52* | 96 | 5 | 92 | 13
Cc1cc(=O)oc2cc(NC(=O)C3CCCC3)ccc12 | 1 | 1 | 127 | -32 | 88 | 19
O=C(NN1CCOCC1)c1cc(-c2ccc(Cl)c(Cl)c2)nc2ccccc12 | 1 | -2 | 104 | -4 | 94 | 6
Clc1ccc2oc(-c3ccccc3)cc(=NCCCN3CCOCC3)c2c1 | 1 | 4 | 147* | -51 | 95 | 8
CN(C)C(=O)COC(=O)c1ccccc1Nc1ccc(SC(F)F)cc1 | 1 | -3 | 131* | -34 | 116 | -25
CC(C)c1c(Cl)c(O)c(-c2ccccc2)c(=O)n1-c1ccc(F)cc1 | 1 | -3 | 92 | 10 | 98 | 2
CN(C(=O)CO/N=C/c1ccc(Cl)cc1)c1ccccc1 | 1.1 | -6 | 107 | -10 | 98 | 7
COc1ccc(/C=C/C(=O)Nc2cc(C)on2)cc1 | 0.9 | 11 | 128 | -30 | 103 | -5
CN(C)c1ccc(C(=O)Nc2nc3c(s2)CCCC3)cc1 | 0.4 | 58* | 119 | -21 | 71 | 40
CNc1ncc(C(=O)c2ccc(Br)cc2)s1 | 0.6 | 41 | 140* | -43 | 98 | 2
Cc1cc(N/N=C\c2ccccc2)nc(-c2ccccc2O)n1 | 0.4 | 65* | 112 | -13 | 93 | 5
NNC(=O)c1sc(-c2ccc(Cl)cc2)cc1N | 1 | 1 | 134* | -34 | 100 | 5
Cc1cc(OCc2cn3cccnc3n2)ccc1Cl | 0.8 | 16 | 131* | -34 | 97 | 2
O=C(Nc1ccccc1)c1cc2n(n1)C(C(F)(F)F)CC(C1CC1)N2 (stereo not drawn) | 1 | 0 | 142* | -48 | 106 | -4
CCCn1nnnc1NCc1c(F)cccc1Cl | 1.1 | -9 | 105 | -7 | 102 | 0
Cc1ccc(NC(=O)c2nnn(-c3cc(C)cc(C)c3)c2N)cc1 | 1.1 | -8 | 129* | -31 | 82 | 23
CC(C)c1ccc2c(c1)C1(NN=C(c3ccccc3)S1)C(=O)N2 (stereo not drawn) | 1 | 3 | 129* | -36 | 110 | -10
Nc1nc(CSc2ccccn2)nc(Nc2ccccc2)n1 | 1 | 3 | 148* | -52 | 113 | -13
Cc1cc(N)n(-c2nc3ccccc3s2)n1 | 0.2 | 75* | 122 | -23 | 102 | 6
Cc1cccn2cc(-c3cccc(NC(=O)c4cccs4)c3)nc12 | 0.7 | 31 | 131* | -33 | 99 | 7
O=C(CN(CCO)c1ccccc1)Nc1ccc(Cl)c(S(=O)(=O)N2CCOCC2)c1 | 1 | -2 | 79 | 22 | 101 | 5
O=c1[nH]c(SCc2cccc(Cl)c2)nc2c1CCCC2 | 1.1 | -6 | 98 | 2 | 98 | 8
Cc1ccc2nc(=O)c(NNc3ccccc3)cnc2c1 | 1 | 3 | 139* | -43 | 88 | 21
O=C(Nc1ccc(N2CCCC2=O)cc1)c1cccc(F)c1 | 0.6 | 44 | 138* | -41 | 74 | 33
CC(C)c1ccc(CN2CCN(C(=O)CCl)CC2)cc1 | 1.1 | -11 | 82 | 19 | 96 | 7
